Experimental data: ChEMBL document CHEMBL1146203, “Acridone-based inhibitors of inosine 5'-monophosphate dehydrogenase: discovery and SAR leading to the identification of N-(2-(6-(4-ethylpiperazin-1-yl)pyridin-3-yl)propan-2-yl)-2- fluoro-9-oxo-9,10-dihydroacridine-3-carboxamide (BMS-566419)” (J Med Chem, 2007)
Calls of active or inactive are those of the source. The calls are words filed in the database; no cut-off is given here.

Legend:
[1] = Therapeutic index for gastrointestinal toxicity in Lewis rat adjuvant arthritis model; settings: read-out: TI
Outline: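 GI therapeutic index in the rat adjuvant arthritis model, calculated as the ratio of exposure (AUC) at the maximum tolerated dose for GI toxicity to the AUC at the lowest efficacious dose.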

Rattus norvegicus [2] = assay: Efficacy against Freund's complete adjuvant-induced arthritis in Lewis rat assessed as inhibition of paw swelling at 15 mg/kg, po after 21 days; type: functional, organism-based; parameters: dose 15 mg/kg
Outline: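 Adjuvant arthritis induced by subcutaneous Freund's complete adjuvant at the tail base in male Lewis rats. Oral dosing once daily for 21 days from day 0, vehicle 60% PEG400/40% 0.01 N HCl, 8 rats per group. Hind paw volume measured by plethysmometry at baseline and over three weeks; increase above baseline calculated; Student's t test against the vehicle group.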

Rattus norvegicus [3] = species on record: Rattus norvegicus; assay: Gastrointestinal toxicity in Lewis rat adjuvant arthritis model; type: organism-based; settings: in vivo
Outline: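 Lewis rats in the adjuvant arthritis setting were given escalating oral daily doses for up to 14 days. Animals were monitored for diarrhea and weight loss, with gross examination and histopathology (crypt cell necrosis) used to define the maximum tolerated dose for GI toxicity.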

PBMC = assay: Inhibition of T cell proliferation in PBMC cells; type: functional, cell-based; settings: Homo sapiens
Outline: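 Human PBMCs isolated from heparinized whole blood by density gradient and plated at 5 × 10^4 cells/well in RPMI 1640 with 10% FBS. Stimulated with anti-CD3 OKT3 (200 ng/mL) plus soluble anti-CD28 (1 µg/mL). Compounds tested in triplicate from 3.3 µM in 3-fold dilutions with 0.5% DMSO for 72 h.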

[4] = target: Inosine-5'-monophosphate dehydrogenase 2 (Homo sapiens, UniProt P12268); assay: Inhibition of human IMPDH2
CCRF-CEM = assay: Inhibition of CEM cell proliferation; type: functional, cell-based; settings: Homo sapiens
Outline: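 Human CEM T-lymphoblasts grown in RPMI 1640 with 10% heat-inactivated FBS and penicillin/streptomycin. Seeded at 3000 cells/well with 0.5% DMSO; compounds tested in triplicate from 10 µM top concentration in 3-fold dilutions.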

Serum = assay: Protein binding in serum; type: ADME, cell-free; settings: human
Rattus norvegicus [5] = assay: Efficacy against Freund's complete adjuvant-induced arthritis in Lewis rat assessed as inhibition of paw swelling at 10 mg/kg, po after 21 days; type: functional, organism-based; parameters: dose 10 mg/kg
Outline: (§1)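 Male Lewis rats; arthritis induced by subcutaneous Freund's complete adjuvant at the tail base. Oral dosing once daily for 21 days from day 0, in 60% PEG400/40% 0.01 N HCl vehicle; 8 rats per group. Hind paw volume was measured by plethysmometry at baseline and over three weeks, and the increase above baseline was calculated. Groups were compared with vehicle by Student's t test.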

[6] = Bioavailability in cynomolgus monkey at 10 mg/kg, po; settings: in vivo
[7] = Volume of distribution at steady state in cynomolgus monkey at 2 mg/kg, iv; type: ADME, organism-based, Macaca fascicularis; parameters: dose 2 mg/kg, route intravenous; settings: in vivo, read-out: Vdss
Outline: (§2)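 Rat and cynomolgus monkey PK: oral dose 10 mg/kg and iv dose 2 mg/kg; oral vehicle 60% PEG400/40% HCl at pH 3. Cmax, Tmax and AUC taken from the oral arm; T1/2, MRT, Cl and Vss from the iv arm; Fpo calculated. Values are the mean ± SD of three animals.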

[8] = Permeability across Caco-2 cells; type: ADME, cell-based; settings: human, read-out: permeability
[9] = Cmax in cynomolgus monkey at 10 mg/kg, po; type: ADME, organism-based, Macaca fascicularis; parameters: dose 10 mg/kg, route oral; settings: in vivo; outline: as §2
[10] = Cmax in rat at 10 mg/kg, po; type: ADME, organism-based; parameters: dose 10 mg/kg, route oral; settings: in vivo; outline: as §2
Rattus norvegicus [11] = assay: Efficacy against Freund's complete adjuvant-induced arthritis in Lewis rat assessed as inhibition of paw swelling at 50 mg/kg, po after 21 days; type: functional, organism-based; parameters: dose 50 mg/kg; outline: as §1
Cytochrome P450 2D6 = Cytochrome P450 2D6 (Homo sapiens, UniProt P10635); assay: Inhibition of CYP2D6; type: ADME
Cytochrome P450 2D6, sequence (P10635 whole entry): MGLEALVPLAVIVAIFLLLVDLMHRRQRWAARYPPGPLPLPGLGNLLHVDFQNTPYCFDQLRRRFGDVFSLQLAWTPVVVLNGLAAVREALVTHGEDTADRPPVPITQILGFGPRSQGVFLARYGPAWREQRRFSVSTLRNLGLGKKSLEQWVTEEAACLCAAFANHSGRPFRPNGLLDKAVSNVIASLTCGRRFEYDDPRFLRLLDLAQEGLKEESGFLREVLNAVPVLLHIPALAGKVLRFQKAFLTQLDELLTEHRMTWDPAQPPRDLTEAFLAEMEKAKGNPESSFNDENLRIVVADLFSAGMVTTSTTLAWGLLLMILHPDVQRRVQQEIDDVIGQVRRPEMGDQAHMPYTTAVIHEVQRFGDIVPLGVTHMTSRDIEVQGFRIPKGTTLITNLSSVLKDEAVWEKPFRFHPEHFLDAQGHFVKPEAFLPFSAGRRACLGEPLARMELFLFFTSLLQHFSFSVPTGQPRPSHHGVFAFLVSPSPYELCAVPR
Outline: (§3)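 Inhibition measured against isolated CYP enzymes.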

[12] = AUC in rat at 10 mg/kg, po; type: ADME, organism-based; parameters: dose 10 mg/kg, route oral; settings: plasma; outline: as §2
Rattus norvegicus [13] = assay: Tmax in rat at 10 mg/kg, po; type: ADME, organism-based; parameters: dose 10 mg/kg, route oral; settings: in vivo; outline: as §2
[14] = Bioavailability in rat at 10 mg/kg, po; type: ADME, organism-based; settings: in vivo; outline: as §2
[15] = Clearance in rats at 2 mg/kg, iv; type: ADME, organism-based; parameters: dose 2 mg/kg, route intravenous; settings: rat, in vivo; outline: as §2
Rattus norvegicus [16] = assay: Efficacy against Freund's complete adjuvant-induced arthritis in Lewis rat assessed as inhibition of paw swelling at 25 mg/kg, po after 21 days; type: functional, organism-based; parameters: dose 25 mg/kg; outline: as §1
[17] = Mean residence time in cynomolgus monkey at 2 mg/kg, iv; type: ADME, organism-based, Macaca fascicularis; parameters: dose 2 mg/kg, route intravenous; settings: in vivo; outline: as §2
Cytochrome P450 3A4 = Cytochrome P450 3A4 (Homo sapiens, UniProt P08684); assay: Inhibition of CYP3A4; type: ADME; outline: as §3
Cytochrome P450 3A4, sequence (P08684 whole entry): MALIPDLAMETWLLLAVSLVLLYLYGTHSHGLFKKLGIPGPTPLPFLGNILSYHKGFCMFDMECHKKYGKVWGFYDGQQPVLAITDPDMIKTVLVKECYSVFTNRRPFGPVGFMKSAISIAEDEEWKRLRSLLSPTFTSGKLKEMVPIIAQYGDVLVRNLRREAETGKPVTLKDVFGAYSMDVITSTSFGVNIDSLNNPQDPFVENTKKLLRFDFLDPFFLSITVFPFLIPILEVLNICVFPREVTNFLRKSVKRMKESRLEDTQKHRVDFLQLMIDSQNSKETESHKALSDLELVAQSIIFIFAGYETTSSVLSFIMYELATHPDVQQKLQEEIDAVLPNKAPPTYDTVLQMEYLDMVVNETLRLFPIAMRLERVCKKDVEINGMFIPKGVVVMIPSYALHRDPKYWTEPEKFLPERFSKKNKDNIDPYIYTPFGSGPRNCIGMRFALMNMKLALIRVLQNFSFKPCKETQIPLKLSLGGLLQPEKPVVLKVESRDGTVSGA

[18] = Half life in cynomolgus monkey at 2 mg/kg, iv; type: ADME, organism-based, Macaca fascicularis; parameters: dose 2 mg/kg, route intravenous; settings: in vivo; outline: as §2
[19] = Volume of distribution at steady state in rat at 2 mg/kg, iv; type: ADME, organism-based; parameters: dose 2 mg/kg, route intravenous; settings: in vivo, read-out: Vdss; outline: as §2
[20] = AUC in cynomolgus monkey at 10 mg/kg, po; type: ADME, organism-based, Macaca fascicularis; parameters: dose 10 mg/kg, route oral; settings: plasma; outline: as §2
Cytochrome P450 1A2 = target: T1, Cytochrome P450 1A2 (Homo sapiens, UniProt P05177); assay: Inhibition of CYP1A2; type: ADME; outline: as §3
T1 sequence (P05177 whole entry): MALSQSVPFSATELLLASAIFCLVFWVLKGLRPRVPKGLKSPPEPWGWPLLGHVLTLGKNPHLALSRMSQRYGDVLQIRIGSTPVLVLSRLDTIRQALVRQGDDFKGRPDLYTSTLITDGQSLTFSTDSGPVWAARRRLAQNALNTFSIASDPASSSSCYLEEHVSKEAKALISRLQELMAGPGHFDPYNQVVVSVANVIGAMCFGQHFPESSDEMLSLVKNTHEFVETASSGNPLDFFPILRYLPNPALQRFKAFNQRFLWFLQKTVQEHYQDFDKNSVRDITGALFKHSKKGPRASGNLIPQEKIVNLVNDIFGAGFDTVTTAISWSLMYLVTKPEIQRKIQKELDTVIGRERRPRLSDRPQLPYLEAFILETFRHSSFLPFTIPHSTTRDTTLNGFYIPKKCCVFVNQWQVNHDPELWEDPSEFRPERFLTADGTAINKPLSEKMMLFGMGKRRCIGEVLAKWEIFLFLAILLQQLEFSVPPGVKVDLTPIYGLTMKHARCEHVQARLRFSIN

Cytochrome P450 2C9 = Cytochrome P450 2C9 (Homo sapiens, UniProt P11712); assay: Inhibition of CYP2C9; type: ADME; outline: as §3
Cytochrome P450 2C9, sequence (P11712 whole entry): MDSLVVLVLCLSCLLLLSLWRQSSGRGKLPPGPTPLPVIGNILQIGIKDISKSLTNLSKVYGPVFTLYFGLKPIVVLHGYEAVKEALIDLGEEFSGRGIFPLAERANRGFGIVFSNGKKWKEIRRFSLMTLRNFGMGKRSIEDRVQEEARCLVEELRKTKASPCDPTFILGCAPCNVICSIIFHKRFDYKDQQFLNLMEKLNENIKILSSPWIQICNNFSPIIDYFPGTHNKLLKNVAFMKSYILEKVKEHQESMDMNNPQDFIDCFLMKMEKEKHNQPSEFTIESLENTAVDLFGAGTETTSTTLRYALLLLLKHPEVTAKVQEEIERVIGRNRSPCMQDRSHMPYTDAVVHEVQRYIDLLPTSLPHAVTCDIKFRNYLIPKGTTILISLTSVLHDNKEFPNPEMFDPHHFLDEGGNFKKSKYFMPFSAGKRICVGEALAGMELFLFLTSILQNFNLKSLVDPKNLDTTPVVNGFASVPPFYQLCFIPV

[21] = Mean residence time in rat at 2 mg/kg, iv; type: ADME, organism-based; parameters: dose 2 mg/kg, route intravenous; settings: in vivo; outline: as §2
Cytochrome P450 2C19 = Cytochrome P450 2C19 (Homo sapiens, UniProt P33261); assay: Inhibition of CYP2C19; type: ADME; outline: as §3
Cytochrome P450 2C19, sequence (P33261 whole entry): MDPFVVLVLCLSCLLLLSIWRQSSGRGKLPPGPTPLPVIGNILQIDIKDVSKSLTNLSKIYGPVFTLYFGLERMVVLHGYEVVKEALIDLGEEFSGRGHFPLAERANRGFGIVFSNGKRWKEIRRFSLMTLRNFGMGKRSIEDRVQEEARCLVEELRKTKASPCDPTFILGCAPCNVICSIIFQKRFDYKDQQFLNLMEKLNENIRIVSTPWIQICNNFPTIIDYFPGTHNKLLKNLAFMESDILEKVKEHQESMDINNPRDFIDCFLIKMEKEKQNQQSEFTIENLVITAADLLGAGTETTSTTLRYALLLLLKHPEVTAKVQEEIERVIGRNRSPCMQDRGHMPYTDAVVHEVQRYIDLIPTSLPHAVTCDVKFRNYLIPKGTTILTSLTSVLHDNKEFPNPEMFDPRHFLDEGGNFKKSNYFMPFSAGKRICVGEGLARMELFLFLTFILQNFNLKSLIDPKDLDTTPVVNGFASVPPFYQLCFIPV

[22] = Lipophilicity, log P of the compound; type: physicochemical; settings: octanol/water
[23] = Clearance in cynomolgus monkey at 2 mg/kg, iv; type: ADME, organism-based, Macaca fascicularis; parameters: dose 2 mg/kg, route intravenous; settings: in vivo; outline: as §2
[24] = Half life in rat at 2 mg/kg, iv; type: ADME, organism-based; parameters: dose 2 mg/kg, route intravenous; settings: in vivo; outline: as §2

COc1c(C)c2c(c(O)c1C/C=C(\C)CCC(=O)OCCN1CCOCC1)C(=O)OC2 [MYCOPHENOLATE MOFETIL]
selectivity ratio [1]: 6.9
Activity (Rattus norvegicus [2]): Active
Activity (Rattus norvegicus [3]): Active

COc1c(C)c2c(c(O)c1C/C=C(\C)CCC(=O)O)C(=O)OC2 [MYCOPHENOLIC ACID]
IC50 (PBMC): 130 nM

CC(C)(NC(=O)c1cc2[nH]c3ccccc3c(=O)c2cc1F)c1ccccc1
IC50 [4]: 11 nM
IC50 (CCRF-CEM): 830 nM
IC50 (PBMC): 220 nM

CC(C)(NC(=O)c1ccc2c(=O)c3ccccc3[nH]c2c1)c1ccncc1
IC50 [4]: 53 nM
IC50 (CCRF-CEM): 2300 nM
IC50 (PBMC): 630 nM

C[C@H](NC(=O)c1ccc2c(=O)c3ccccc3[nH]c2c1)c1ccccc1
IC50 [4]: 431 nM

CC(C)(NC(=O)c1ccc2c(=O)c3ccccc3[nH]c2c1)c1ccccn1
IC50 [4]: 53 nM
IC50 (CCRF-CEM): 2200 nM

CN(C)c1ccc(C(C)(C)NC(=O)c2cc3[nH]c4ccccc4c(=O)c3cc2F)cn1
IC50 [4]: 22 nM
IC50 (CCRF-CEM): 850 nM
IC50 (PBMC): 340 nM

CCN1CCN(c2ccc(C(C)(C)NC(=O)c3cc4[nH]c5ccccc5c(=O)c4cc3F)cn2)CC1
Activity (Serum): 92%
Activity (Rattus norvegicus [5]): Active
bioavailability [6]: 88%
Vd [7]: 1.1 L/kg
Papp [8]: 32 ×10⁻⁶ cm/s
Cmax [9]: 26 µM
Cmax [10]: 0.41 µM
Activity (Rattus norvegicus [11]): Active
IC50 [4]: 17 nM
IC50 (Cytochrome P450 2D6): > 20000 nM
AUC [12]: 5.2 µM·h
Tmax (Rattus norvegicus [13]): 4 h
IC50 (CCRF-CEM): 770 nM
bioavailability [14]: 43%
clearance [15]: 29 mL/min/kg
Activity (Rattus norvegicus [16]): Active
MRT [17]: 5.5 h
IC50 (Cytochrome P450 3A4): 13000 nM
half-life [18]: 4 h
Vd [19]: 7.4 L/kg
AUC [20]: 102 µM·h
IC50 (Cytochrome P450 1A2): > 20000 nM
IC50 (Cytochrome P450 2C9): > 20000 nM
MRT [21]: 4.4 h
IC50 (Cytochrome P450 2C19): 19000 nM
logP [22]: 2.5
IC50 (PBMC): 220 nM
clearance [23]: 3.4 mL/min/kg
half-life [24]: 3.6 h

CN(C)S(=O)(=O)c1cccc(C(C)(C)NC(=O)c2cc3[nH]c4ccccc4c(=O)c3cc2F)c1
IC50 [4]: 7.9 nM
IC50 (CCRF-CEM): 380 nM
IC50 (PBMC): 130 nM

CC(C)(NC(=O)c1cc2[nH]c3ccccc3c(=O)c2cc1F)c1ccccn1
IC50 [4]: 29 nM
IC50 (CCRF-CEM): 1000 nM

CC(C)(NC(=O)c1cc2[nH]c3ccccc3c(=O)c2cc1F)c1ccc(S(C)(=O)=O)cc1
IC50 [4]: 12 nM
IC50 (CCRF-CEM): 480 nM
IC50 (PBMC): 170 nM

CC(C)(NC(=O)c1cc2[nH]c3ccccc3c(=O)c2cc1F)c1cnc2c(c1)OCCN2
IC50 [4]: 17 nM
IC50 (CCRF-CEM): 920 nM
IC50 (PBMC): 320 nM

CC(C)(C)NC(=O)c1ccc2c(=O)c3ccccc3[nH]c2c1
IC50 [4]: 59 nM
IC50 (CCRF-CEM): 3300 nM
